From ChEMBL document CHEMBL1134602, “A new class of symmetric bisbenzimidazole-based DNA minor groove-binding agents showing antitumor activity” (J Med Chem, 2001) come the findings set out here.

pIC50: −log10 of the molar value.

A short description of assay [1]: Resistance factor was determined using the ratio of resistance of resistant cell line and its parent cell line.
The subject of another assay is A2780cisR. Kind of assay: Antitumor activity of compound for 96-h exposure in A2780cisR (acquired resistance to cisplatin) human ovarian cell line. In kind it is functional, cell-based. An outline of the steps:
(§1)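 Cells grown as monolayers in DMEM with 10% fetal bovine serum, 2 mM glutamine and 0.5 µg/mL hydrocortisone, in 6% CO2. Seeded at 3000-5000/well and attached overnight. Serial drug dilutions (compound dissolved in 10% DMSO) added to quadruplicate wells, 96 h. Fixed with TCA, stained with SRB, absorbance read at 540 nm. IC50 is the concentration giving 50% of control absorbance. Resistance factor is resistant-subline IC50 divided by parent IC50.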

Assay [2] concerns CH1. Kind of assay: In vivo antitumor activity was determined after a dose of 4 mg/kg (ip) using hollow fiber assay with (ip)implanted CH1 cells. Format: functional, Homo sapiens. An outline of the steps:
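CH1 cells trypsinized, seeded at 1 × 10^7 cells/mL into 2-cm PVDF fibers, heat-sealed and incubated 3 days. Fibers then implanted ip in nude mice. Next day a single 4 mg/kg ip dose given, or vehicle (10% DMSO/90% arachis oil). Fibers retrieved six days later; viable cells measured by MTT absorbance at 540 nm and expressed as % treated/control.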

Assay [3] concerns CH1. Kind of assay: Antitumor activity of compound for 96-h exposure in CH1 human ovarian cell line. In kind it is functional, cell-based. The following applies: CH1, 96 h. The gist of the method: as §1
The next assay relates to OVCAR-3. Kind of assay: In vivo antitumor activity was determined after a dose of 4.5 mg/kg (ip) using hollow fiber assay against OVCAR-3 human ovarian carcinoma cells (ip-implanted fibers). In kind it is functional.
The test system of assay [4] is SK-OV-3. The experiment in a line: Growth inhibitory activity of compound for 2-h exposure in SKOV-3 cell line. In kind it is functional, cell-based. The following applies: Homo sapiens, SK-OV-3, 2 h. An outline of the steps:
(§2)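 SKOV-3 monolayers treated with serially diluted drug in quadruplicate wells. Drug aspirated after 2, 6 or 24 h and replaced with fresh medium for the rest of a 96-h period. Growth measured by TCA fixation, SRB staining and absorbance at 540 nm. IC50 is the concentration halving mean absorbance relative to untreated controls.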

Assay [5] deals with SK-OV-3. Kind of assay: Growth inhibitory activity of compound for 24-h exposure in SKOV-3 cell line. In kind it is functional, cell-based. The following applies: Homo sapiens, SK-OV-3, 24 h. An outline of the steps: as §2
For assay [6], the system named is SK-OV-3. Kind of assay: Growth inhibitory activity of compound for 6-h exposure in SKOV-3 cell line. In kind it is functional, cell-based. The following applies: Homo sapiens, SK-OV-3, 6 h. An outline of the steps: as §2
The test system of assay [7] is SK-OV-3. The experiment in a line: Growth inhibitory activity of compound for 96-h exposure in SKOV-3 cell line. The following applies: Homo sapiens, SK-OV-3, 96 h. In kind it is functional, cell-based. An outline of the steps: as §1
Assay [8] relates to SK-OV-3. The experiment in a line: Antitumor activity of compound for 96-h exposure in SKOV-3 human ovarian cell line. In kind it is functional, cell-based. The following applies: SK-OV-3, 96 h. The gist of the method:
as §1

The subject of assay [9] is Mus musculus. The experiment in a line: Activity was determined in ip human tumor xenograft (hallow fiber) assays in adult female nude mice. In kind it is functional. (Xenograft models place foreign cells or tissue in a host animal.)
In assay [10] the test system is Mus musculus. The experiment in a line: Activity was determined in sc human tumor xenograft (hallow fiber) assays, adult female nude mice. Format: functional.
The species named for assay [11] is Mus musculus. The experiment in a line: Total score was determined, adult female nude mice. Format: functional.
The next assay concerns A2780. Kind of assay: Antitumor activity of compound for 96-h exposure in A2780 human ovarian cell line. Format: functional, cell-based. The following applies: A2780, 96 h. The gist of the method:
as §1

On to `COc1cccc2c1C(=O)c1c(O)c3c(c(O)c1C2=O)C[C@@](O)(C(=O)CO)C[C@@H]3O[C@H]1C[C@H](N)[C@H](O)[C@H](C)O1` [DOXORUBICIN], for which the RF in [1] came to 90.
`CN(C)CCCOc1ccc(-c2nc3cc(-c4ccc5nc(-c6ccc(OCCCN(C)C)cc6)[nH]c5c4)ccc3[nH]2)cc1`: the pIC50 (in general, −log10 of the IC50, conventionally taken in molar units) in the assay on A2780cisR is 6.94; in the assay with CH1 [3], 6.62; in the assay with SK-OV-3 [4] it was 6.48; in the assay with SK-OV-3 [5], 6.94; with SK-OV-3 [6], 6.98; in the assay on SK-OV-3 [7] it was 7.00. Besides, the pIC50 in the assay on SK-OV-3 [8] is 6.43; with A2780, 6.63. Moreover, the T/C in the assay with CH1 [2] is 0.79; in the assay on OVCAR-3 it was 0.56. Also, the Ip score in the assay on Mus musculus [9] is given as 12. The same compound returned a Subcut score in the assay on Mus musculus [10] of 4. Moreover, the Total score in the assay filed under Mus musculus [11] amounted to 16. Further, in assay [1], the RF was determined as 5.8.
On to `CN1CCN(c2ccc3[nH]c(-c4ccc5[nH]c(-c6ccc(O)cc6)nc5c4)nc3c2)CC1` [HOECHST 33258], for which the negative logarithm of the IC50 (pIC50) was 5.02 in the assay with A2780cisR, 4.58 in the assay with CH1 [3], less than 4.00 in the assay with SK-OV-3 [8] and 4.92 in the assay with A2780.
`COc1ccc(-c2nc3cc(-c4ccc5[nH]c(-c6ccc(OC)cc6)nc5c4)ccc3[nH]2)cc1`: the pIC50 is 5.29 in the assay on A2780cisR, 5.42 with CH1 [3], 4.78 with SK-OV-3 [8] and 4.87 in the assay on A2780. The same compound had an Ip score in the assay on Mus musculus [9] of 8. In the assay on Mus musculus [10], this compound showed a Subcut score of 0. This compound also gave a Total score in the assay listed under Mus musculus [11] of 8.
Turning to `Oc1ccc(-c2nc3ccc(-c4ccc5nc(-c6ccc(O)cc6)[nH]c5c4)cc3[nH]2)cc1`, the pIC50 was 5.57 in the assay on A2780cisR, 5.98 with CH1 [3], 4.80 in the assay on SK-OV-3 [8] and 5.37 in the assay with A2780. For the same compound, in the assay on Mus musculus [9], the Ip score came to 10. The Subcut score in the assay on Mus musculus [10] stood at 0. This compound yielded a Total score in the assay listed under Mus musculus [11] of 10.
